# Columns and labels:
# [1] = test system: Hep3B hepatocellular carcinoma cells; details: 35 µM for 24 h; ref Lu et al., 2022; cited from earlier work
# HL‐60 cells [2] = experiment: Annexin V / propidium iodide flow cytometry; assay type: cell-based, human; details: 6 µM, 24 h, mean ± SD; for Early apoptotic cells (AnnV+/PI−): untreated 1.9 ± 0.5%; for Necrotic cells (AnnV−/PI+): untreated 3.6 ± 1.6%; for Late apoptotic cells (AnnV+/PI+): untreated 9.5 ± 2.7%; for Living cells (AnnV−/PI−): untreated 85 ± 3.9%
# Procedure, shortened: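 HL-60 cells (100,000) were treated for 24 h at 1, 3 or 6 µM, then resuspended in Annexin V binding buffer (0.01 M HEPES, 0.14 M NaCl, 2.5 mM CaCl2). Annexin V-Alexa 488 was added for 15 min in the dark at room temperature, then PI (10 µg/ml). Quadrant percentages were taken by flow cytometry; three biological replicates, mean ± SD; two-tailed t test against untreated.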
# HL‐60 cells [3] = experiment: Mitochondrial membrane depolarization by JC-1 staining; assay type: cell-based, human; details: 16 h, untreated 7.6 ± 0.6%; for Cells with green JC‐1 accumulation (depolarized MMP): 3 µM; for Cells with green JC‐1 monomers (depolarized MMP): 6 µM
# [4] = test system: 4T1 murine triple negative breast cancer cells; experiment: Resazurin cell viability assay on 4T1 cells; assay type: cell-based; details: Mus musculus, 4T1, 72 h, read-out: IC50 4T1
# Procedure, shortened: (§1)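 Cells were seeded in 96-well plates (4T1 10,000, A549 10,000, HL-60 20,000 per well), with adherent lines settling overnight. Test compound came from a 10 mM DMSO stock, serially diluted in medium to 1.56–50 µM (some 39 nM–12.5 µM), for 72 h; three biological replicates. Resazurin (0.15 mg/ml stock, 20 µl per 100 µl) ran 2 h at 37 °C, read at 530/580 nm. Viability was set against untreated and blank wells; IC50 from curves.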
# [5] = test system: HL‐60 human acute promyelocytic leukemia cells; experiment: Resazurin cell viability assay on HL-60 cells; assay type: cell-based; details: HL-60, 72 h, read-out: IC50 HL‐60
# Procedure, shortened: as §1
# HL‐60 cells [6] = experiment: Cell cycle analysis by flow cytometry; assay type: cell-based, human; details: 72 h
# [7] = test system: 4T1, A549, and HL‐60 cells; assay type: cell-based; details: resazurin assay, 72 h, up to 50 µM, three cancer cell lines
# Procedure, shortened: as §1
# HL‐60 cells [8] = experiment: Sub-G1 DNA fragmentation analysis by flow cytometry; assay type: cell-based, human; details: 6 µM, 72 h; mean ± SD; untreated 11.7 ± 1.2%
# [9] = test system: 4T1 breast carcinoma cells; experiment: 4T1 murine breast cancer model; assay type: in vivo, BALB/c mice; details: 27th day; 60 mg/kg daily i.p.; mean ± SEM, n = 10; untreated 768 ± 134
# [10] = test system: colorectal cancer cell line HCT‐116; details: read-out: IC50 HCT‐116; antiproliferative; ref Han et al., 2022; cited from earlier work
# [11] = test system: A431 epidermoid carcinoma cancer cell line; details: 15 µM treatment; ref LaBarbera et al., 2009; cited from earlier work
compound,measurement,setting,value
C=CC(C)(CC/C=C(\C)CCC=C(C)C)S(=O)(=O)CCN=C(N)N (stereo not drawn) [(−)‐Agelasidine A],"Apoptosis and mitochondrial effect in Hep3B, in words",[1],Annexin V+ apoptosis and mitochondrial membrane depolarization
"Nc1nc(-c2cccc(NC(=O)c3cc4cc(Br)ccc4[nH]3)c2)c(C(=O)c2ccccc2)[nH]1 [Compound 28, N‐(3‐(2‐amino‐5‐benzoyl‐1H‐imidazol‐4‐yl)phenyl)‐5‐bromo‐1H‐indole‐2‐carboxamide]",Early apoptotic cells (AnnV+/PI−),HL‐60 cells [2],23.4 ± 1%
same,Necrotic cells (AnnV−/PI+),HL‐60 cells [2],2.1 ± 0.4%
same,Late apoptotic cells (AnnV+/PI+),HL‐60 cells [2],43.4 ± 1.2%
same,Living cells (AnnV−/PI−),HL‐60 cells [2],31.1 ± 0.8%
same,Cells with green JC‐1 accumulation (depolarized MMP),HL‐60 cells [3],10.4 ± 0.2%
same,Cells with green JC‐1 monomers (depolarized MMP),HL‐60 cells [3],50.3 ± 0.7%
same,IC50,[4],13 µM
same,IC50,[5],2.91 µM
same,Cells in G2/M phase,"HL‐60 cells [6]; 3 µM, untreated 17.3 ± 1.7%",21.0 ± 0.5%
same,"Effect on cell cycle distribution, in words",HL‐60 cells [6],significantly disturbed cell cycle distribution
same,Cytotoxic / antiproliferative activity in words,[7],hampered the viability of all three tested cell lines
same,DNA fragmentation (sub‐G1 population) of HL‐60 cells,HL‐60 cells [8],56.5 ± 2.8%
"Nc1nc(-c2cccc(NC(=O)c3cc4cc(Cl)ccc4[nH]3)c2)c(C(=O)c2ccccc2)[nH]1 [Compound 29, N‐(3‐(2‐amino‐5‐benzoyl‐1H‐imidazol‐4‐yl)phenyl)‐5‐chloro‐1H‐indole‐2‐carboxamide]",Early apoptotic cells (AnnV+/PI−),HL‐60 cells [2],11.4 ± 1.1%
same,Necrotic cells (AnnV−/PI+),HL‐60 cells [2],5.9 ± 1.1%
same,Late apoptotic cells (AnnV+/PI+),HL‐60 cells [2],44.7 ± 4.8%
same,Living cells (AnnV−/PI−),HL‐60 cells [2],37.8 ± 4.6%
same,Cells with green JC‐1 accumulation (depolarized MMP),HL‐60 cells [3],9.4 ± 1.1%
same,Cells with green JC‐1 monomers (depolarized MMP),HL‐60 cells [3],29.7 ± 2.1%
same,IC50,[4],3.1 µM
same,IC50,[5],4.03 µM
same,Cytotoxic / antiproliferative activity in words,[7],hampered the viability of all three tested cell lines
same,DNA fragmentation (sub‐G1 population) of HL‐60 cells,HL‐60 cells [8],64.3 ± 2.1%
same,4T1 tumor volume,[9],443 ± 54 mm^3
Hemimycalin C,IC50,[10],18.6 µM
Hemimycalin D,IC50,[10],17.1 µM
Hemimycalin E,IC50,[10],8.6 µM
Naamidine A,"Apoptotic effect in A431, in words",[11],apoptotic effects
